Experimental data gathered from unrelated publications.
Protocols differ between the studies behind these lines.
Target: Serine/threonine-protein kinase D2 (PRKD2, Homo sapiens, UniProt Q9BZL6)
One construct used (Q9BZL6 1-878): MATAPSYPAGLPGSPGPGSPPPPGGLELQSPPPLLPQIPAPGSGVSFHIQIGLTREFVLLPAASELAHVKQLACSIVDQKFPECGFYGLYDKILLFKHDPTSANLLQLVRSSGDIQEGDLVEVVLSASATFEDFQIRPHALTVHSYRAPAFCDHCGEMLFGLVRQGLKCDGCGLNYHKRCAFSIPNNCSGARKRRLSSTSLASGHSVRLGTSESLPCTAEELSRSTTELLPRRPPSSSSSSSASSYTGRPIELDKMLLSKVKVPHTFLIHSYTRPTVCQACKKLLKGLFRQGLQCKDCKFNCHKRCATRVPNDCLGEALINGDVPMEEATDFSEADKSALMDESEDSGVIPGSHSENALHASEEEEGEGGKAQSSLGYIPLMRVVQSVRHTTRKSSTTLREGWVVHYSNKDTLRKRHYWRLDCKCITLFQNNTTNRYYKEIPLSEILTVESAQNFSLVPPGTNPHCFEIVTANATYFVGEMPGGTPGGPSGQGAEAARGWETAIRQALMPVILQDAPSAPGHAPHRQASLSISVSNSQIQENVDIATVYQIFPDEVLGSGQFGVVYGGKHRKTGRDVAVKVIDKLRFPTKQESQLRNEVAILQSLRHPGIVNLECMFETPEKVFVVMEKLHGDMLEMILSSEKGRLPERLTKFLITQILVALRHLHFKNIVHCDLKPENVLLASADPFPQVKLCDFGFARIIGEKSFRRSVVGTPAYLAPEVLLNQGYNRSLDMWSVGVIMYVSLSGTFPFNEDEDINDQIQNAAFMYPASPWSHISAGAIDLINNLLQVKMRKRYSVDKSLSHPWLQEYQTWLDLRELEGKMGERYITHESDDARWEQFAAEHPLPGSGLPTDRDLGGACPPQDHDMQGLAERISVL

Structure (SMILES) | effect on | technique | concentration | remaining binding [%]
COc1cnc(Nc2cccc(S(N)(=O)=O)c2)nc1N1CCN(c2ccccc2)C(=O)C1 | binding | competition with immobilised ligand | 1 µM | 100
CN(C)c1nccc(-c2cnn3ncccc23)n1 | binding | – | 1 µM | 89
COc1ncc2cc3ccccc3nc2c1C#N | cell-free assay | competition with immobilised ligand | 5 µM | 93
c1cncc(-c2cccc(Nc3nccc(NC4CCCCC4)n3)c2)c1 | binding | competition with immobilised ligand | 10 µM | 19
Cc1cnn2ncc(-c3ccnc(N(C)C)n3)c2c1 | binding | – | 1 µM | 100
CC1=C(C#N)[C@@H](c2ccc3[nH]nc(C)c3c2)C(C#N)=C(c2ccc(Cl)cc2)N1 | cell-free assay | competition with immobilised ligand | 1 µM | 100
O=C(c1ccc(Nc2ncc(Cl)c(-c3ccc(Cl)s3)n2)cc1)N1CCC(N2CCCC2)CC1 | binding | competition with immobilised ligand | 1 µM | 8.7
CC1CCCN1c1nccc(-c2cnn3ncccc23)n1 (stereo not shown) | binding | – | 1 µM | 85
N#Cc1ccc(Nc2ccc3[nH]c(=O)[nH]c3c2)c(Cl)c1 | cell-free assay | competition with immobilised ligand | 1 µM | 100
O=C(Nc1c[nH]nc1C(=O)NC1CCNCC1)c1cc(F)cc(F)c1 | binding | competition with immobilised ligand | 1 µM | 100
C[C@H]1CCN(c2nccc(-c3cnn4ncccc34)n2)C1 | binding | – | 1 µM | 82
C=CC(=O)N1CCC(C(=O)NCC(=O)N2CCN(c3nc(-c4cnc(N)nc4C(F)F)nc(N4CCOCC4)n3)CC2)CC1 | binding | competition with immobilised ligand | 1 µM | 100
CS(=O)(=O)N1CCCC(NC(=O)[C@H](CCC2CCCCC2)NC(=O)c2ccc(CNC(=O)c3cnc4ccccn34)cc2)C1 (stereo partly shown) | cell-free assay | competition with immobilised ligand | 0.1 µM | 100
FC(F)(F)Oc1cccc(-c2cnc3ccc(-c4ccncc4)nn23)c1 | cell-free assay | competition with immobilised ligand | 5 µM | 99
CC(=O)N1CCC(c2ccc(C(=O)NC(=N)N)cc2C(F)(F)F)CC1 | cell-free assay | competition with immobilised ligand | 1 µM | 100
N[C@H]1CCN(c2nccc(-c3cnn4ncccc34)n2)C1 | binding | – | 1 µM | 74
CNCc1ccccc1-c1csc([C@H](C)Nc2nc(C)nc3cc(OC)c(OC)cc23)c1 | cell-free assay | competition with immobilised ligand | 1 µM | 99
O=C(c1ccc(Nc2nccc(-c3cc4ccccc4s3)n2)cc1)N1CCC(N2CCCC2)CC1 | binding | competition with immobilised ligand | 1 µM | 48
COc1ccnn2ncc(-c3ccnc(N(C)C)n3)c12 | binding | – | 1 µM | 92
COc1ccc2cc(OCC3(C(=O)O)CN(C(=O)c4ccc(F)cc4)C3)ccc2c1 | cell-free assay | competition with immobilised ligand | 1 µM | 93
F[C@@H]1CCN(c2nccc(-c3cnn4ncccc34)n2)C1 | binding | – | 1 µM | 100
Cc1cnc(Nc2ccc(C(=O)N3CCC(N4CCCC4)CC3)cc2)nc1-c1cc2ccccc2s1 | binding | competition with immobilised ligand | 1 µM | 47
